Laboratory results taken from ChEMBL document CHEMBL1124792, “Synthesis and structure-activity relationships of 5-substituted 6,8-difluoroquinolones, including sparfloxacin, a new quinolone antibacterial agent with improved potency” (1990).
Values after ≈ are worked out from the molar mass of the structure shown.

Legend:
Type in all cases: functional
[1] = tested on: Pseudomonas aeruginosa; test: In vitro antibacterial activity against Pseudomonas aeruginosa 12
Procedure, shortened: (§1)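 Two-fold agar dilution MIC on Mueller-Hinton agar (pH 7.4), following the Japan Society of Chemotherapy MIC Committee method. Inoculum was about 10⁶ CFU, and growth was read after 20 h at 37 °C. MIC is reported in µg/mL.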

[2] = tested on: Staphylococcus aureus; test: In vitro antibacterial activity against Staphylococcus aureus 209P JC-1; procedure, shortened: as §1
[3] = tested on: Escherichia coli; test: In vitro antibacterial activity against Escherichia coli NIHJ JC-2; procedure, shortened: as §1
[4] = species: Mus musculus; test: Oral efficacy against Pseudomonas aeruginosa 12 on Systemic Infections in Mice
Procedure, shortened: (§2)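 Groups of at least 10 male Std-ddY mice (20 ± 2 g) were infected ip, with S. pyogenes A65 at 3×10^7 cells or P. aeruginosa 12 at 4×10^3 cells. Compounds were suspended in 0.2% sodium carboxymethylcellulose and given orally at 0 and 6 h postinfection. The result is reported as ED50 in mg/kg.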

[5] = tested on: Staphylococcus epidermidis; test: In vitro antibacterial activity against […] 8; procedure, shortened: as §1
[6] = tested on: Serratia marcescens; test: In vitro antibacterial activity against Serratia marcescens S-9
Procedure, shortened: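 MIC (µg/mL) by 2-fold agar dilution on Mueller-Hinton agar (pH 7.4), following the Japan Society of Chemotherapy MIC Committee method. Inoculum of about 10⁶ CFU. Growth was read after 20 h at 37 °C.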

[7] = tested on: Staphylococcus aureus; test: In vitro antibacterial activity against Staphylococcus aureus 50774; procedure, shortened: as §1
[8] = species: Mus musculus; test: Oral efficacy against Streptococcus pyogenes A65 on Systemic Infections in Mice; procedure, shortened: as §2
[9] = tested on: Enterococcus faecalis; test: In vitro antibacterial activity against Streptococcus faecalis 2473; procedure, shortened: as §1
[10] = tested on: Streptococcus pyogenes; test: In vitro antibacterial activity against Streptococcus pyogenes A65; procedure, shortened: as §1
[11] = tested on: Escherichia coli; test: In vitro antibacterial activity against Escherichia coli P-5101; procedure, shortened: as §1
[12] = tested on: Moraxella bovis; test: In vitro antibacterial activity against glucose nonfermenter Moraxella bovis P-7101; procedure, shortened: as §1
[13] = tested on: Klebsiella pneumoniae; test: In vitro antibacterial activity against Klebsiella pneumoniae 13; procedure, shortened: as §1
[14] = tested on: Pseudomonas aeruginosa; test: In vitro antibacterial activity against Pseudomonas aeruginosa IFO 3445; procedure, shortened: as §1
[15] = tested on: Enterobacter cloacae; test: In vitro antibacterial activity against Enterobacter cloacae 963

MIC [1] [µg/mL]	MIC [2] [µg/mL]	MIC [3] [µg/mL]	MIC [15] [µg/mL]	SMILES	ED50 [4] [mg/kg]	MIC [5] [µg/mL]	MIC [6] [µg/mL]	MIC [7] [µg/mL]	ED50 [8] [mg/kg]	MIC [9] [µg/mL]	MIC [10] [µg/mL]	MIC [11] [µg/mL]	MIC [12] [µg/mL]	MIC [13] [µg/mL]	MIC [14] [µg/mL]
12.5 (≈ 31.8 µM)	25 (≈ 63.6 µM)	0.2 (≈ 0.508 µM)	–	COc1c(F)c(N2CCN(C)CC2)c(F)c2c1c(=O)c(C(=O)O)cn2C1CC1	–	–	–	–	–	–	–	–	–	–	–
1.56 (≈ 3.7 µM)	0.05 (≈ 0.119 µM)	0.1 (≈ 0.237 µM)	–	CN(C)CC1CN(c2c(F)c(N)c3c(=O)c(C(=O)O)cn(C4CC4)c3c2F)CCN1 (stereo not given)	–	–	–	–	–	–	–	–	–	–	–
0.39 (≈ 1.03 µM)	0.39 (≈ 1.03 µM)	0.1 (≈ 0.265 µM)	0.05 (≈ 0.132 µM)	C[C@@H]1CN(c2c(F)cc3c(=O)c(C(=O)O)cn(C4CC4)c3c2F)C[C@H](C)N1	1.41	–	0.2 (≈ 0.53 µM)	–	8.64	1.56 (≈ 4.13 µM)	0.39 (≈ 1.03 µM)	0.0063 (≈ 0.0167 µM)	0.78 (≈ 2.07 µM)	0.05 (≈ 0.132 µM)	0.39 (≈ 1.03 µM)
0.39 (≈ 1.07 µM)	0.2 (≈ 0.55 µM)	0.025 (≈ 0.0688 µM)	0.05 (≈ 0.138 µM)	CN1CCN(c2c(F)cc3c(=O)c(C(=O)O)cn(C4CC4)c3c2F)CC1	2.18	0.1 (≈ 0.275 µM)	0.1 (≈ 0.275 µM)	0.1 (≈ 0.275 µM)	8.84	0.78 (≈ 2.15 µM)	0.39 (≈ 1.07 µM)	0.0125 (≈ 0.0344 µM)	0.78 (≈ 2.15 µM)	0.05 (≈ 0.138 µM)	0.78 (≈ 2.15 µM)
0.78 (≈ 2.06 µM)	0.2 (≈ 0.527 µM)	0.05 (≈ 0.132 µM)	–	CN1CCN(c2c(F)c(O)c3c(=O)c(C(=O)O)cn(C4CC4)c3c2F)CC1	–	–	–	–	–	–	–	–	–	–	–
0.1 (≈ 0.264 µM)	0.025 (≈ 0.0661 µM)	0.0063 (≈ 0.0166 µM)	0.0125 (≈ 0.033 µM)	C[C@H]1CN(c2c(F)c(N)c3c(=O)c(C(=O)O)cn(C4CC4)c3c2F)CCN1	0.84	0.025 (≈ 0.0661 µM)	0.05 (≈ 0.132 µM)	0.025 (≈ 0.0661 µM)	5.06	0.39 (≈ 1.03 µM)	0.2 (≈ 0.529 µM)	0.0063 (≈ 0.0166 µM)	0.2 (≈ 0.529 µM)	0.0125 (≈ 0.033 µM)	0.2 (≈ 0.529 µM)
50 (≈ 123 µM)	25 (≈ 61.5 µM)	3.13 (≈ 7.7 µM)	–	CN1CCN(c2c(F)c(N(C)C)c3c(=O)c(C(=O)O)cn(C4CC4)c3c2F)CC1	–	–	–	–	–	–	–	–	–	–	–
3.13 (≈ 7.98 µM)	0.78 (≈ 1.99 µM)	0.39 (≈ 0.994 µM)	–	C[C@@H]1CN(c2c(F)c(N)c3c(=O)c(C(=O)O)cn(C4CC4)c3c2F)[C@@H](C)CN1	–	–	–	–	–	–	–	–	–	–	–
0.2 (≈ 0.529 µM)	0.05 (≈ 0.132 µM)	0.0125 (≈ 0.033 µM)	–	C[C@@H]1CN(c2c(F)c(N)c3c(=O)c(C(=O)O)cn(C4CC4)c3c2F)CCN1	–	–	–	–	–	–	–	–	–	–	–
0.78 (≈ 1.76 µM)	0.39 (≈ 0.882 µM)	0.05 (≈ 0.113 µM)	–	CN1CCN(c2c(F)c(Br)c3c(=O)c(C(=O)O)cn(C4CC4)c3c2F)CC1	–	–	–	–	–	–	–	–	–	–	–
6.25 (≈ 13.3 µM)	6.25 (≈ 13.3 µM)	1.56 (≈ 3.32 µM)	–	CN1CCN(c2c(F)c(OCc3ccccc3)c3c(=O)c(C(=O)O)cn(C4CC4)c3c2F)CC1	–	–	–	–	–	–	–	–	–	–	–
12.5 (≈ 29.2 µM)	3.13 (≈ 7.31 µM)	0.39 (≈ 0.91 µM)	–	CN1CCN(c2c(F)c(-n3cccc3)c3c(=O)c(C(=O)O)cn(C4CC4)c3c2F)CC1	–	–	–	–	–	–	–	–	–	–	–
0.78 (≈ 1.98 µM)	0.2 (≈ 0.508 µM)	0.025 (≈ 0.0636 µM)	–	C[C@@H]1CN(c2c(F)c(O)c3c(=O)c(C(=O)O)cn(C4CC4)c3c2F)C[C@H](C)N1	–	–	–	–	–	–	–	–	–	–	–
12.5 (≈ 30.5 µM)	3.13 (≈ 7.64 µM)	0.2 (≈ 0.488 µM)	–	CSc1c(F)c(N2CCN(C)CC2)c(F)c2c1c(=O)c(C(=O)O)cn2C1CC1	–	–	–	–	–	–	–	–	–	–	–
0.78 (≈ 1.74 µM)	6.25 (≈ 13.9 µM)	0.05 (≈ 0.111 µM)	–	CN(C)CCNc1c(F)c(N2CCN(C)CC2)c(F)c2c1c(=O)c(C(=O)O)cn2C1CC1	–	–	–	–	–	–	–	–	–	–	–
0.78 (≈ 1.85 µM)	0.39 (≈ 0.923 µM)	0.05 (≈ 0.118 µM)	–	CN1CCN(c2c(F)c(NCCO)c3c(=O)c(C(=O)O)cn(C4CC4)c3c2F)CC1	–	–	–	–	–	–	–	–	–	–	–

SMILES	MIC [1] [µg/mL]	MIC [2] [µg/mL]	MIC [3] [µg/mL]	MIC [15] [µg/mL]	ED50 [4] [mg/kg]	MIC [5] [µg/mL]	MIC [6] [µg/mL]	MIC [7] [µg/mL]	ED50 [8] [mg/kg]	MIC [9] [µg/mL]	MIC [10] [µg/mL]	MIC [11] [µg/mL]	MIC [12] [µg/mL]	MIC [13] [µg/mL]	MIC [14] [µg/mL]
O=C(O)c1cn(C2CC2)c2cc(N3CCNCC3)c(F)cc2c1=O [CIPROFLOXACIN]	–	0.1 (≈ 0.302 µM)	–	–	2.78	0.1 (≈ 0.302 µM)	0.05 (≈ 0.151 µM)	0.2 (≈ 0.604 µM)	23.9	1.56 (≈ 4.71 µM)	0.2 (≈ 0.604 µM)	0.0063 (≈ 0.019 µM)	3.13 (≈ 9.45 µM)	0.025 (≈ 0.0754 µM)	0.2 (≈ 0.604 µM)
O=C(O)c1cn(C2CC2)c2c(F)c(N3CCNCC3)c(F)c(F)c2c1=O	0.39 (≈ 1.06 µM)	0.2 (≈ 0.544 µM)	0.0125 (≈ 0.034 µM)	0.025 (≈ 0.0681 µM)	3.87	0.2 (≈ 0.544 µM)	0.1 (≈ 0.272 µM)	0.39 (≈ 1.06 µM)	25	3.13 (≈ 8.52 µM)	3.13 (≈ 8.52 µM)	0.0125 (≈ 0.034 µM)	3.13 (≈ 8.52 µM)	0.05 (≈ 0.136 µM)	0.78 (≈ 2.12 µM)
O=C(O)c1cn(C2CC2)c2c(F)c(N3CCNCC3)c(F)c(O)c2c1=O	0.39 (≈ 1.07 µM)	0.2 (≈ 0.547 µM)	0.025 (≈ 0.0684 µM)	–	–	–	–	–	–	–	–	–	–	–	–
O=C(O)c1cn(C2CC2)c2c(F)c(N3CCNCC3)c(F)cc2c1=O	0.05 (≈ 0.143 µM)	–	–	0.025 (≈ 0.0716 µM)	1.22	0.025 (≈ 0.0716 µM)	0.025 (≈ 0.0716 µM)	0.05 (≈ 0.143 µM)	20.5	0.78 (≈ 2.23 µM)	0.2 (≈ 0.573 µM)	0.0031 (≈ 0.00887 µM)	0.39 (≈ 1.12 µM)	0.0125 (≈ 0.0358 µM)	0.2 (≈ 0.573 µM)
